Source: ChEMBL document CHEMBL1129660, “Studies on 6-aminoquinolones: synthesis and antibacterial evaluation of 6-amino-8-methylquinolones” (J Med Chem, 1996)
In brackets after ≈: the same amount, converted by molar mass.

Experiments:
Assay type in all cases: functional
Staphylococcus aureus [1] = assay: Antibacterial activity against Staphylococcus aureus ATCC 6538
Method in brief: (§1)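 MICs (µg/mL) determined by conventional agar dilution against a panel of eight Gram-negative and five Gram-positive reference strains.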

Enterococcus faecalis = assay: Antibacterial activity tested against Streptococcus faecalis LEP Br; method in brief: as §1
Klebsiella pneumoniae = assay: Antibacterial activity tested against Klebsiella pneumoniae (Klebsiella pneumoniae) ATCC 10031; method in brief: as §1
Providencia stuartii = assay: Antibacterial activity tested against Providencia stuartii CNUR 5; method in brief: as §1
Enterobacter cloacae = assay: Antibacterial activity tested against Enterobacter cloacae OMNFI 174
Staphylococcus aureus [2] = assay: Antibacterial activity against Staphylococcus aureus MPR 5; method in brief: as §1
Pseudomonas aeruginosa = assay: Antibacterial activity tested against P. ae (Pseudomonas aeruginosa) ATCC 9027; method in brief: as §1
[3] = Geometric mean of antibacterial activity (Gram -ve bacteria) of the compound
Method in brief: (§2)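 Geometric means calculated from agar-dilution MICs (µg/mL), taken separately across the five Gram-positive and the eight Gram-negative panel strains.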

Escherichia coli [4] = assay: Antibacterial activity tested against Escherichia coli ATCC 8739; method in brief: as §1
Shigella = assay: Antibacterial activity tested against Shigella enteritidis; method in brief: as §1
Escherichia coli [5] = assay: Antibacterial activity tested against Escherichia coli ISF 432; method in brief: as §1
[6] = test system: Staphylococcus epidermidis; assay: Antibacterial activity tested against Staphylococcus epidermidis CPHL A2; method in brief: as §1
[7] = test system: Staphylococcus epidermidis; assay: Antibacterial activity tested against Staphylococcus epidermidis HCF Berset C; method in brief: as §1
Proteus vulgaris = assay: Antibacterial activity tested against Proteus vulgaris CNUR 5; method in brief: as §1
Bacteria = assay: Geometric mean of antibacterial activity (Gram +ve bacteria) of the compound; method in brief: as §2

| SMILES | MIC (Staphylococcus aureus [1]) [µg/mL] | MIC (Enterococcus faecalis) [µg/mL] | MIC (Klebsiella pneumoniae) [µg/mL] | MIC (Providencia stuartii) [µg/mL] | MIC (Enterobacter cloacae) [µg/mL] | MIC (Staphylococcus aureus [2]) [µg/mL] | MIC (Escherichia coli [4]) [µg/mL] | MIC (Shigella) [µg/mL] | MIC (Escherichia coli [5]) [µg/mL] | MIC [6] [µg/mL] | MIC [7] [µg/mL] | MIC (Proteus vulgaris) [µg/mL] | MIC (Pseudomonas aeruginosa) [µg/mL] | Geometric mean [3] | Geometric mean (Bacteria) |
| --- | --- | --- | --- | --- | --- | --- | --- | --- | --- | --- | --- | --- | --- | --- | --- |
| Cc1c(N2CC=CCC2)c(N)cc2c(=O)c(C(=O)O)cn(C3CC3)c12 | > 128 | > 128 | 1 (≈ 2.95 µM) | > 128 | > 128 | > 128 | 1 (≈ 2.95 µM) | > 128 | 1 (≈ 2.95 µM) | > 128 | > 128 | > 128 | > 128 | 20.749 | 128 |
| CN1CCN(c2cc3c(cc2N)c(=O)c(C(=O)O)cn3-c2ccc(F)cc2)CC1 | 8 (≈ 20.2 µM) | 64 (≈ 161 µM) | 0.125 (≈ 0.315 µM) | 4 (≈ 10.1 µM) | 4 (≈ 10.1 µM) | 4 (≈ 10.1 µM) | 0.125 (≈ 0.315 µM) | 4 (≈ 10.1 µM) | 0.125 (≈ 0.315 µM) | 8 (≈ 20.2 µM) | 8 (≈ 20.2 µM) | 128 (≈ 323 µM) | 8 (≈ 20.2 µM) | 1.834 | 10.556 |
| Cc1c(N2CC(C)NC(C)C2)c(N)cc2c(=O)c(C(=O)O)cn(C3CC3)c12 (stereo not given) | 1 (≈ 2.7 µM) | 16 (≈ 43.2 µM) | 0.03 (≈ 0.081 µM) | 2 (≈ 5.4 µM) | 0.5 (≈ 1.35 µM) | 1 (≈ 2.7 µM) | 0.06 (≈ 0.162 µM) | 0.25 (≈ 0.675 µM) | 0.03 (≈ 0.081 µM) | 1 (≈ 2.7 µM) | 2 (≈ 5.4 µM) | 8 (≈ 21.6 µM) | 2 (≈ 5.4 µM) | 0.348 | 2 |
| CN1CCN(c2c(N)cc3c(=O)c(C(=O)O)cn(C4CC4)c3c2F)CC1 | 4 (≈ 11.1 µM) | 64 (≈ 178 µM) | 0.06 (≈ 0.166 µM) | 4 (≈ 11.1 µM) | 0.25 (≈ 0.694 µM) | 4 (≈ 11.1 µM) | 1 (≈ 2.77 µM) | 0.25 (≈ 0.694 µM) | 0.06 (≈ 0.166 µM) | 4 (≈ 11.1 µM) | 8 (≈ 22.2 µM) | 32 (≈ 88.8 µM) | 2 (≈ 5.55 µM) | 0.699 | 8 |

Continued, in another order:

| MIC (Staphylococcus aureus [1]) [µg/mL] | MIC (Enterococcus faecalis) [µg/mL] | MIC (Klebsiella pneumoniae) [µg/mL] | MIC (Providencia stuartii) [µg/mL] | MIC (Enterobacter cloacae) [µg/mL] | MIC (Staphylococcus aureus [2]) [µg/mL] | MIC (Escherichia coli [4]) [µg/mL] | MIC (Shigella) [µg/mL] | MIC (Escherichia coli [5]) [µg/mL] | MIC [6] [µg/mL] | MIC [7] [µg/mL] | MIC (Proteus vulgaris) [µg/mL] | SMILES | MIC (Pseudomonas aeruginosa) [µg/mL] | Geometric mean [3] | Geometric mean (Bacteria) |
| --- | --- | --- | --- | --- | --- | --- | --- | --- | --- | --- | --- | --- | --- | --- | --- |
| 0.5 (≈ 1.39 µM) | 8 (≈ 22.3 µM) | 0.03 (≈ 0.0835 µM) | 1 (≈ 2.78 µM) | 0.5 (≈ 1.39 µM) | 0.5 (≈ 1.39 µM) | 0.03 (≈ 0.0835 µM) | 0.5 (≈ 1.39 µM) | 0.03 (≈ 0.0835 µM) | 1 (≈ 2.78 µM) | 2 (≈ 5.56 µM) | 128 (≈ 356 µM) | CC1CN(c2cc3c(cc2N)c(=O)c(C(=O)O)cn3C2CC2)CCS1 (stereo not given) | 2 (≈ 5.56 µM) | 0.451 | 1.32 |
| 128 (≈ 408 µM) | 128 (≈ 408 µM) | 0.25 (≈ 0.798 µM) | 128 (≈ 408 µM) | 8 (≈ 25.5 µM) | 128 (≈ 408 µM) | 0.25 (≈ 0.798 µM) | 16 (≈ 51.1 µM) | 0.25 (≈ 0.798 µM) | 128 (≈ 408 µM) | 128 (≈ 408 µM) | 128 (≈ 408 µM) | Nc1cc2c(=O)c(C(=O)O)cn(C3CC3)c2cc1N1CCCC1 | 128 (≈ 408 µM) | 6.73 | 128 |
| 4 (≈ 12.2 µM) | 64 (≈ 195 µM) | 0.5 (≈ 1.53 µM) | 64 (≈ 195 µM) | 64 (≈ 195 µM) | 4 (≈ 12.2 µM) | 32 (≈ 97.7 µM) | 64 (≈ 195 µM) | 1 (≈ 3.05 µM) | 16 (≈ 48.9 µM) | 16 (≈ 48.9 µM) | > 128 | Cc1c(N2CCCC2)c(N)cc2c(=O)c(C(=O)O)cn(C3CC3)c12 | > 128 | 22.627 | 12.12 |
| 16 (≈ 46.7 µM) | 32 (≈ 93.5 µM) | 0.03 (≈ 0.0876 µM) | 16 (≈ 46.7 µM) | 0.25 (≈ 0.73 µM) | 16 (≈ 46.7 µM) | 0.03 (≈ 0.0876 µM) | 0.25 (≈ 0.73 µM) | 0.03 (≈ 0.0876 µM) | 4 (≈ 11.7 µM) | 4 (≈ 11.7 µM) | 32 (≈ 93.5 µM) | CC1CN(c2cc3c(cc2N)c(=O)c(C(=O)O)cn3C2CC2)CCN1 (stereo not given) | 2 (≈ 5.84 µM) | 0.451 | 10.556 |
